Measurements from ChEMBL document CHEMBL1155924, “Achieving multi-isoform PI3K inhibition in a series of substituted 3,4-dihydro-2H-benzo[1,4]oxazines” (Bioorg Med Chem Lett, 2008).

Tests used:
[1] = molecular target: T1, Phosphatidylinositol 4,5-bisphosphate 3-kinase catalytic subunit delta isoform (Homo sapiens, UniProt O00329); assay: Inhibition of PI3K delta
T1 sequence (O00329 whole entry): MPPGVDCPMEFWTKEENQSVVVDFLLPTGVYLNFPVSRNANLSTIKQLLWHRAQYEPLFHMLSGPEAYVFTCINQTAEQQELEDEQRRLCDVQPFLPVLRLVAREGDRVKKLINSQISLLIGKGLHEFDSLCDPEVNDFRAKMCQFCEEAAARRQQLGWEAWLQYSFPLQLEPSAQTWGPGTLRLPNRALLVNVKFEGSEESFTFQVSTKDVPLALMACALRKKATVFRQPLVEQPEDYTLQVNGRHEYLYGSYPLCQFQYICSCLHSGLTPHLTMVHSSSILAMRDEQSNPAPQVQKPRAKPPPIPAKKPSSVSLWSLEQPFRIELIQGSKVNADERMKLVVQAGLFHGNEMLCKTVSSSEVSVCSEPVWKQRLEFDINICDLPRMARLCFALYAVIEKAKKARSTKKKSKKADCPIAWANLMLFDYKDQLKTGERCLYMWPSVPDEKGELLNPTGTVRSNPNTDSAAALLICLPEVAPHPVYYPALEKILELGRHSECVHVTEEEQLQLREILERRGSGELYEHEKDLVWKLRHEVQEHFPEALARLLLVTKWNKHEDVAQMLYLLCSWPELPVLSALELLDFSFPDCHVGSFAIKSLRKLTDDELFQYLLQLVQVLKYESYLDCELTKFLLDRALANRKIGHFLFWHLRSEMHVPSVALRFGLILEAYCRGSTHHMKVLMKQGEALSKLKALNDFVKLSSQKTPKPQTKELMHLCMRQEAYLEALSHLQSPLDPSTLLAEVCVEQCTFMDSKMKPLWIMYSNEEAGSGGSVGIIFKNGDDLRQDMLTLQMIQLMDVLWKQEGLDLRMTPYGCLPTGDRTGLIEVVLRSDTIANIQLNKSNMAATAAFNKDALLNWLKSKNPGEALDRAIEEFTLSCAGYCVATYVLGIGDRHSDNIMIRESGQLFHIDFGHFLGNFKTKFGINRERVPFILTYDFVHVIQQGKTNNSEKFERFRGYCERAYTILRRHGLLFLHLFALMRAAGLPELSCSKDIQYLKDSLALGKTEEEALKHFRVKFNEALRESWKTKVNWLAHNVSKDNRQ

[2] = molecular target: Phosphatidylinositol 4,5-bisphosphate 3-kinase catalytic subunit gamma isoform (Homo sapiens, UniProt P48736); assay: Inhibition of PI3K gamma
[3] = molecular target: Phosphatidylinositol 4,5-bisphosphate 3-kinase catalytic subunit alpha isoform (Homo sapiens, UniProt P42336); assay: Inhibition of PI3K alpha
[4] = molecular target: Phosphatidylinositol 4,5-bisphosphate 3-kinase catalytic subunit beta isoform (Homo sapiens, UniProt P42338); assay: Inhibition of PI3K beta
[5] = test system: Neutrophil; assay: Inhibition of fMLP-stimulated superoxide production in TNF alpha-primed human neutrophils by spectrophotometry; type: functional, cell-based
How it was run: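 Human neutrophils were primed with TNFα and stimulated with fMLP, and cellular superoxide production was monitored. Inhibition values are quoted in nM.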

[6] = Clearance in human microsomes assessed per mg of protein at 0.5 uM; type: ADME, Microsome
[7] = test system: Hepatocyte; assay: Clearance in rat hepatocyte assessed per mg of protein at 2 uM; type: ADME, cell-based, Liver; details: hepatocytes
[8] = species on record: Homo sapiens; assay: Selectivity for human PI3K gamma over human PI3K delta
[9] = Clearance in rat microsomes assessed per mg of protein at 0.5 uM; type: ADME, Liver, Microsome
[10] = Cmax in Han-Wistar rat at 3 mg/kg, po; type: ADME, organism-based; set-up: dose 3 mg/kg, route oral; details: in vivo
How it was run: (§1)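 Male-or-unspecified Han–Wistar rats were given a single oral dose of 3 mg/kg. Plasma Cmax is reported in ng/mL and AUC in ng h/mL.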

[11] = AUC in Han-Wistar rat at 3 mg/kg, po; type: ADME, organism-based; set-up: dose 3 mg/kg, route oral; details: plasma; how it was run: as §1
[12] = Oral bioavailability in Han-Wistar rat at 3 mg/kg; type: ADME, organism-based; details: in vivo

Phosphatidylinositol 4,5-bisphosphate 3-kinase catalytic subunit gamma isoform, sequence (P48736 whole entry, canonical isoform): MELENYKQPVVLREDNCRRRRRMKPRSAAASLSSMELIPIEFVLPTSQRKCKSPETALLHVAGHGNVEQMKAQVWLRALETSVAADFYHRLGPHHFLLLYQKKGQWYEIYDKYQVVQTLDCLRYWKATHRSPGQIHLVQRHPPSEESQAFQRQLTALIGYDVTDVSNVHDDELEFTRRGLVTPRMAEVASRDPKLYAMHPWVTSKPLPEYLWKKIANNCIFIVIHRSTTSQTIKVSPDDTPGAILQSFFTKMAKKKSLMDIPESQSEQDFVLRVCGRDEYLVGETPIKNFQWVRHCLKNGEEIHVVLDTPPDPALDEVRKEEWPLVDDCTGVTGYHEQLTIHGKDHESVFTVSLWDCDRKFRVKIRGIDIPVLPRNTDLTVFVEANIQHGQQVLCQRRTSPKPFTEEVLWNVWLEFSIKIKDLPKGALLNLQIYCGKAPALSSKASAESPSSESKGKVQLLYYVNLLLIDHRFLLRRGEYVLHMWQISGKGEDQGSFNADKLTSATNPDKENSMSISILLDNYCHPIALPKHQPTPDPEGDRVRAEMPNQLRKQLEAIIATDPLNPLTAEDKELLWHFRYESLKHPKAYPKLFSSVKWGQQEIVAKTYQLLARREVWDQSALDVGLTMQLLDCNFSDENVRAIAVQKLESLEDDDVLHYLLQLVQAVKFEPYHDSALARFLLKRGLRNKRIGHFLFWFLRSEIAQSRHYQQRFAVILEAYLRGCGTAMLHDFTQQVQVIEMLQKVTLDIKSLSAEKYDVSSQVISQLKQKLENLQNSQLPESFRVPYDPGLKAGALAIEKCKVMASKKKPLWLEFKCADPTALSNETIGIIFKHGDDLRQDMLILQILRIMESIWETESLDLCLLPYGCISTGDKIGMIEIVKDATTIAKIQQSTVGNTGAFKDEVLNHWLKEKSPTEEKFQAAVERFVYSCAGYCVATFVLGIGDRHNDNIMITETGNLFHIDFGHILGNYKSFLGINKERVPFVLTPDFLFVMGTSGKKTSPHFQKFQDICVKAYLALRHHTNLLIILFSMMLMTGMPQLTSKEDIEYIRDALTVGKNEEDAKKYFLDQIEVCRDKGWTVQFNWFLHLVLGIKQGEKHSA
Phosphatidylinositol 4,5-bisphosphate 3-kinase catalytic subunit beta isoform, sequence (P42338 whole entry, canonical isoform): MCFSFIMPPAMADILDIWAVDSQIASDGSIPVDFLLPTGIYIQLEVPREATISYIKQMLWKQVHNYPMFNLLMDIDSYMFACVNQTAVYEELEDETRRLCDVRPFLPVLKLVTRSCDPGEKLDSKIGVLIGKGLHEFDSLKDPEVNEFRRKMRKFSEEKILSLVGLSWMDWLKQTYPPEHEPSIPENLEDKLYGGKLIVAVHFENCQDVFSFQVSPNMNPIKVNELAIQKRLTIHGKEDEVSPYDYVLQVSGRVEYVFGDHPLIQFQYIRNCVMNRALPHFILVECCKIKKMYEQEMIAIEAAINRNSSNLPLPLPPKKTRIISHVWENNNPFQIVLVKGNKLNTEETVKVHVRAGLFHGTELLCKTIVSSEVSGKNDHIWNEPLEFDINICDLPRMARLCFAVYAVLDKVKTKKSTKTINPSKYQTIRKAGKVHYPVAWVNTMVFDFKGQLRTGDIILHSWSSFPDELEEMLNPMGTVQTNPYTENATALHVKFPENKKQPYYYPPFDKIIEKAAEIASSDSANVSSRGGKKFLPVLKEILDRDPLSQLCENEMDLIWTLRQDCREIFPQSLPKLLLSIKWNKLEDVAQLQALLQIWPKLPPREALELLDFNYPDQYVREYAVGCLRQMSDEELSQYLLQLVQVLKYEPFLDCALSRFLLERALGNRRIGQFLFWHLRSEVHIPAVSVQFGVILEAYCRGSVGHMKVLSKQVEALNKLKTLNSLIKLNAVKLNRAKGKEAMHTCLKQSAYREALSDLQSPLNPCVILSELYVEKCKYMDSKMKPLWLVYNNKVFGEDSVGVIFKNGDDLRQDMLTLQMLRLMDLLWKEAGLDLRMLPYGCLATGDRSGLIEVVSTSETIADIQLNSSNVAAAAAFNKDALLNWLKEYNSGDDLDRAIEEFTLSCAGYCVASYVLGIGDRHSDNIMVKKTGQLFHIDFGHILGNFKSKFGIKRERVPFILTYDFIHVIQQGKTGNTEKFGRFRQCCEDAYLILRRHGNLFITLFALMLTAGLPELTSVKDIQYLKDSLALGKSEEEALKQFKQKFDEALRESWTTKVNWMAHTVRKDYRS
Phosphatidylinositol 4,5-bisphosphate 3-kinase catalytic subunit alpha isoform, sequence (P42336 whole entry, canonical isoform): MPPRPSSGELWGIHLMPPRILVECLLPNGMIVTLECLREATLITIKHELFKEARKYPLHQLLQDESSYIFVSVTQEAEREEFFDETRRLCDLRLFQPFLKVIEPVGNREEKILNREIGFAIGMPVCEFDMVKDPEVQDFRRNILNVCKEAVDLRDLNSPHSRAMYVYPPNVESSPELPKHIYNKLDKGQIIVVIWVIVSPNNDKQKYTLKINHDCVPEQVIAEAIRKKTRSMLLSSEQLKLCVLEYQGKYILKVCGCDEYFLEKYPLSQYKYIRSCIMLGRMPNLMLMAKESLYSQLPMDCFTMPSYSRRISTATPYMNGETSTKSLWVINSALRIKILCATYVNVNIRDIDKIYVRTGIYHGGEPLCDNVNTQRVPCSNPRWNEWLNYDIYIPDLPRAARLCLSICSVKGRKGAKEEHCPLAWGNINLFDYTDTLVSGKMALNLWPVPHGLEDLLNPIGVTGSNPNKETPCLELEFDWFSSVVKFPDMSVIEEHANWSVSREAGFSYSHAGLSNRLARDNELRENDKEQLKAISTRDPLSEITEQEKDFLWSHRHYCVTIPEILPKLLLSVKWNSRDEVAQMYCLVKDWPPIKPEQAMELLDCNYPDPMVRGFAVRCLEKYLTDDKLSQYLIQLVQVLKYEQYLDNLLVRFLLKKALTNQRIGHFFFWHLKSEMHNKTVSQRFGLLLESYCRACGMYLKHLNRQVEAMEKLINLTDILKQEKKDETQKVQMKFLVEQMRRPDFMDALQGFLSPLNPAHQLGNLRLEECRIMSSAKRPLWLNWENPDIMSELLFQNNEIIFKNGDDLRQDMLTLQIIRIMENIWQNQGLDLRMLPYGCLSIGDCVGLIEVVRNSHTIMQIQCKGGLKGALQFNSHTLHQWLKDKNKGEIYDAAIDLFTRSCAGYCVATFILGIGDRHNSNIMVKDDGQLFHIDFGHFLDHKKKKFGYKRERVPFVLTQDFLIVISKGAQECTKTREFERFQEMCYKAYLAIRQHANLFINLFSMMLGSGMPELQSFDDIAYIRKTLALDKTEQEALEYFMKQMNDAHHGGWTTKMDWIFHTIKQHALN

SMILES | IC50 [1] | IC50 [2] | IC50 [3] | IC50 [4] | also measured
CC1(C)Cc2nc(N3CCOc4ccc(-c5cnc[nH]5)cc43)sc2C(=O)N1 | 81 nM | 163 nM | 736 nM | 727 nM | –
CC1(C)Cc2nc(N3CCOCC3)sc2C(=O)N1 | 722 nM | 5280 nM | 2370 nM | 450 nM | IC50 [5]: 2960 nM; microsomal CLint at 0.5 µM [6]: 1 µL/min/mg; CL [7]: 1 µL/min/mg
CC1(C)CC(=O)c2sc(N3CCOc4ccc(Br)cc43)nc2C1 | 249 nM | 829 nM | 1970 nM | 1920 nM | –
CC1(C)CC(=O)c2sc(N3CCOc4ccc(-c5ccccn5)cc43)nc2C1 | 74 nM | 258 nM | 677 nM | 2000 nM | –
CC1(C)Cc2nc(N3CCOc4ccccc43)sc2C(=O)N1 | 1630 nM | 959 nM | – | 1230 nM | fold change (FC) [8]: 2
Cc1cccc2c1OCCN2c1nc2c(s1)C(=O)NC(C)(C)C2 | 15300 nM | – | – | – | –
CC1(C)CC(=O)c2sc(N3CCOc4ccc(-c5ccncc5)cc43)nc2C1 | 94 nM | 159 nM | 825 nM | 1050 nM | –
CC1(C)CC(=O)c2sc(N3CCOc4ccc(-c5cn[nH]c5)cc43)nc2C1 | 17 nM | 77 nM | 188 nM | 298 nM | –
CC1(C)CC(=O)c2sc(N3CCOc4ccc(-c5ccccc5)cc43)nc2C1 | 80 nM | 854 nM | 2670 nM | 7990 nM | IC50 [5]: 267 nM; clearance ([9]; microsomes, 0.5 µM): 15 µL/min/mg; clearance ([6]; 0.5 µM): 18 µL/min/mg
Cc1ccc2c(c1)OCCN2c1nc2c(s1)C(=O)NC(C)(C)C2 | 605 nM | 531 nM | – | 1620 nM | –
Cc1ccc(-c2ccc3c(c2)N(c2nc4c(s2)C(=O)NC(C)(C)C4)CCO3)nn1 | – | – | – | – | Cmax [10]: 185 ng/mL; AUC [11]: 2470 ng·h/mL; bioavailability [12]: 66%
CC1(C)CC(=O)c2sc(N3CCOCC3)nc2C1 | – | – | – | – | microsomal CLint at 0.5 µM ([9]; liver microsomes): 6 µL/min/mg; CL [7]: 7 µL/min/mg
CC1(C)Cc2nc(N3CCOc4ccc(Br)cc43)sc2C(=O)N1 | 153 nM | 321 nM | 1110 nM | 1620 nM | –
Cc1ccc2c(c1)N(c1nc3c(s1)C(=O)NC(C)(C)C3)CCO2 | 357 nM | 617 nM | 1810 nM | 964 nM | –
CC1(C)CC(=O)c2sc(N3CCOc4ccc(-c5cccnc5)cc43)nc2C1 | 20 nM | 113 nM | 172 nM | 376 nM | –
Cn1ccnc1-c1ccc2c(c1)N(c1nc3c(s1)C(=O)NC(C)(C)C3)CCO2 | 285 nM | 819 nM | 2900 nM | 3520 nM | –
CN(C)Cc1ccc2c(c1)N(c1nc3c(s1)C(=O)NC(C)(C)C3)CCO2 | 7570 nM | > 20000 nM | > 20000 nM | 10300 nM | –
Cc1nc(-c2ccc3c(c2)N(c2nc4c(s2)C(=O)NC(C)(C)C4)CCO3)c[nH]1 | 51 nM | 107 nM | 636 nM | 325 nM | –
